According to ChEMBL document CHEMBL1158389, “Highly twisted adamantyl arotinoids: synthesis, antiproliferative effects and RXR transactivation profiles” (Eur J Med Chem, 2009):
Calls of active or inactive are those of the source. No cut-off for these calls is given here.

How the values were obtained:
SK-OV-3 = test: Antiproliferative activity against human SKOV3 cells at 4 uM after 48 hrs by MTT assay; format: functional; details: SK-OV-3, 48 h
Outline: (§1)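 Epithelial cancer lines came from ATCC and were seeded the day before in complete medium: PC-3, SkOV3 and A549 at 3,000/well; MiaPaCa-2 and BxPC-3 at 4,000; T-47D and MDA-MB-468 at 5,000. Medium was switched to 0.5% FBS just before exposure to 4 μM. Read-out was MTT (4 h, 37 °C), SDS/HCl solubilisation, A595 minus cell-free blank. Growth inhibition was taken versus DMSO (≤0.1% v/v) controls, ≥2 experiments in triplicate.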

A549 = test: Antiproliferative activity against human A549 cells at 4 uM after 72 hrs by MTT assay; format: functional; details: A549, 72 h; outline: as §1
MIA PaCa-2 = test: Antiproliferative activity against human MIAPaCa2 cells at 4 uM after 48 hrs by MTT assay; format: functional; details: MIA PaCa-2, 48 h; outline: as §1
T47D = test: Antiproliferative activity against human T47D cells at 4 uM after 48 hrs by MTT assay; format: functional; outline: as §1
[1] = target: T1, Retinoic acid receptor alpha (Homo sapiens) (UniProt P10276); test: Transactivation of Gal4-LBD fused human RARalpha (156 to 454) transfected in african green monkey CV1 cells assessed as luciferase activity at 2 uM after 6 hrs by Dual-light chemiluminescent assay; format: cell-based; details: CV-1
T1 sequence (whole entry): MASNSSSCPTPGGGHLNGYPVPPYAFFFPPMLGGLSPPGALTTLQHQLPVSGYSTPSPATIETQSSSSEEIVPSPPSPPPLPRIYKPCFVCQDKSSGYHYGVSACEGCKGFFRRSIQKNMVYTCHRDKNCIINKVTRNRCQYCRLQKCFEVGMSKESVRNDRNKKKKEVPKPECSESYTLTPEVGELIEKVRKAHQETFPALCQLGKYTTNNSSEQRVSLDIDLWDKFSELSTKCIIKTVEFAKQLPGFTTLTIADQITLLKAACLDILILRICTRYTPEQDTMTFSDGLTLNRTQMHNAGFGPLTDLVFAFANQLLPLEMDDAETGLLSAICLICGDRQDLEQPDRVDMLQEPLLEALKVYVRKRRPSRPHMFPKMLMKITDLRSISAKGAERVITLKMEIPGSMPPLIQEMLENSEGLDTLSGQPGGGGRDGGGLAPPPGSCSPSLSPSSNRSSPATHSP

[2] = target: T2, Retinoic acid receptor beta (Homo sapiens) (UniProt P10826); test: Transactivation of Gal4-LBD fused human RARbeta (169 to 448) transfected in african green monkey CV1 cells assessed as luciferase activity at 2 uM after 6 hrs by Dual-light chemiluminescent assay; format: cell-based; details: CV-1
T2 sequence (whole entry): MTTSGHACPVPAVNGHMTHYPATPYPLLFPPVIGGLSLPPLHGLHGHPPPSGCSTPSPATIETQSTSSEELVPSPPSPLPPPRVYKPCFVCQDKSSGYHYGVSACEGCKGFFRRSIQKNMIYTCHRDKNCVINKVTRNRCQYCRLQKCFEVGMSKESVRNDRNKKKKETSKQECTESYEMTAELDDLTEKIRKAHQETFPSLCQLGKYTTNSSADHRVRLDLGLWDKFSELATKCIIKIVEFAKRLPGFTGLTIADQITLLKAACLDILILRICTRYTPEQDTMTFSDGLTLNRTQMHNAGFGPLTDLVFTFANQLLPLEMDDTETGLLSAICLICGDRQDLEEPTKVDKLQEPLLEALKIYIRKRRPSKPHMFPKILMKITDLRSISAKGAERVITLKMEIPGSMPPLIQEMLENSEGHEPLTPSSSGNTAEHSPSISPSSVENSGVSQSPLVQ
Outline: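 Transfected CV-1 cells carried Gal4-LBD constructs: hRARα 156–462, hRARβ 169–448, hRARγ 178–454 or mRXRα 218–467. Transfection used 10 ng Gal4-LBD, 100 ng UAS-luciferase and 25 ng β-gal vector. After 16 h the medium was changed to 5% charcoal-treated FBS. Cells were stimulated with 2 μM analog for 6 h (RARα, RARβ, RXRα) or 20 h (RARγ). Reference agonists were 1 μM atRA (RARα) and 1 μM 9cRA (RXRα). Luciferase and β-galactosidase were read by chemiluminescence.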

[3] = target: T1, Retinoic acid receptor alpha (Homo sapiens); test: Inhibition of transactivation activity of Gal4-LBD fused human RARalpha (156 to 454) transfected in atRA-stimulated african green monkey CV1 cells at 4 uM after 6 hrs by Dual-light chemiluminescent assay; format: cell-based; details: CV-1
Outline: (§2)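 Gal4 DBD (1–147) was fused to hRARα (156–462) or hRARβ (169–448) LBD. CV-1 cells (20,000/well) were co-transfected with 10 ng Gal4-LBD, 100 ng UAS-luciferase and 25 ng β-gal vector. After 16 h the medium was replaced with medium containing 5% charcoal-treated FBS. Cells got atRA plus test compound at 10-, 40- or 200-fold excess (0.2, 0.8, 4 μM) for 6 h. Luciferase and β-galactosidase were read by chemiluminescence.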

[4] = target: T1, Retinoic acid receptor alpha (Homo sapiens); test: Inhibition of transactivation activity of Gal4-LBD fused human RARalpha (156 to 454) transfected in atRA-stimulated african green monkey CV1 cells at 0.2 uM after 6 hrs by Dual-light chemiluminescent assay; format: cell-based; details: CV-1, 0.2 uM; outline: as §2
[5] = target: T2, Retinoic acid receptor beta (Homo sapiens); test: Inhibition of transactivation activity of Gal4-LBD fused human RARbeta (169 to 448) transfected in atRA-stimulated african green monkey CV1 cells at 4 uM after 6 hrs by Dual-light chemiluminescent assay; format: cell-based; details: CV-1; outline: as §2
[6] = target: T3, Retinoic acid receptor RXR-alpha (Mus musculus, UniProt P28700); test: Transactivation of Gal4-LBD fused mouse RXRalpha (218 to 467) transfected in african green monkey CV1 cells assessed as luciferase activity at after 6 hrs by Dual-light chemiluminescent assay; format: cell-based, CV-1
T3 sequence (P28700 whole entry): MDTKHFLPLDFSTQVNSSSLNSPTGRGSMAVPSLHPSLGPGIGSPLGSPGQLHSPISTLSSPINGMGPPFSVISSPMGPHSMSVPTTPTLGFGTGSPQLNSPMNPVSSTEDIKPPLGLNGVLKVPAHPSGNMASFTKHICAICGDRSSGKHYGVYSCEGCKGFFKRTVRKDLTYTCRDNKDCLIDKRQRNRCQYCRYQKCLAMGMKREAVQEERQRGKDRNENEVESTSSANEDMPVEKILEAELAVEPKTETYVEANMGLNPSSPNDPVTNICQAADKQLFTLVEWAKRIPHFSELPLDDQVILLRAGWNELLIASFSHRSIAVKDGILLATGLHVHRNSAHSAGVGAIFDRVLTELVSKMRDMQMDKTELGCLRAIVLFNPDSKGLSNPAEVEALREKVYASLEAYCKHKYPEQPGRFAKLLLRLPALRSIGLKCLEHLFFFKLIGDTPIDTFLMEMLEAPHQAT

**Q.** COCCOCOc1cc(C)c(-c2ccc3cc(C(=O)O)ccc3c2Cl)cc1C12CC3CC(CC(C3)C1)C2 was tested. Which inhibition at 4 µM (SK-OV-3) did it give?
**A.** 71.2%

**Q.** And the inhibition at 4 µM (A549)?
**A.** 88.1%

**Q.** And the inhibition at 4 µM (MIA PaCa-2)?
**A.** 63.7%

**Q.** What about the inhibition at 4 µM (T47D) of the same compound?
**A.** 46.1%

**Q.** What about the Activity [1] of the same compound?
**A.** inactive

**Q.** And the Activity [2]?
**A.** inactive

**Q.** And the inhibition [3]?
**A.** 27%

**Q.** What about the inhibition [4] of the same compound?
**A.** inactive

**Q.** What about the Activity [5] of the same compound?
**A.** inactive

**Q.** What about the EC50 [6] of the same compound?
**A.** 0.667 µM

**Q.** With COCCOCOc1cc(C)c(-c2ccc(CC(=O)O)cc2Cl)cc1C12CC3CC(CC(C3)C1)C2 as the compound, how does the inhibition at 4 µM (SK-OV-3) read?
**A.** 19.1%

**Q.** And the inhibition at 4 µM (A549)?
**A.** 7.9%

**Q.** And the inhibition at 4 µM (MIA PaCa-2)?
**A.** 6.3%

**Q.** And the inhibition at 4 µM (T47D)?
**A.** 27.6%

**Q.** And the Activity [1]?
**A.** inactive

**Q.** What about the Activity [2] of the same compound?
**A.** inactive

**Q.** And the inhibition [3]?
**A.** 43.7%

**Q.** What about the inhibition [4] of the same compound?
**A.** inactive

**Q.** What about the Activity [5] of the same compound?
**A.** inactive

**Q.** And the EC50 [6]?
**A.** 1.14 µM
